{"data": "Experimental data collected from several papers", "effect on": "cell growth or viability", "note": "Each line is one published result; the experiments were not run side by side."}
{"SMILES": "OC1CCN(c2ccc(/C=N/NC(=S)Nc3ccc(Br)cc3)cc2)CC1", "cell line": "BEAS-2B", "method": "MTT", "time": "24 h", "IC50": "19.8 µM"}
{"SMILES": "COc1cccc2c1C(=O)c1c(O)c3c(c(O)c1C2=O)C[C@@](O)(C(=O)CO)C[C@@H]3O[C@H]1C[C@H](N)[C@H](O)[C@H](C)O1", "cell line": "BEAS-2B", "method": "MTT", "time": "48 h", "IC50": "4.08 µM"}
{"SMILES": "CCOC(=O)c1c(C)nc2ccc(-c3ccc(F)cc3)cc2c1O", "cell line": "MDA-MB-468", "method": "MTT", "time": "48 h", "IC50": "5 µM"}
{"SMILES": "Cc1noc(-c2nn(Cc3ccc(Cl)cc3Cl)c3ccccc23)n1", "cell line": "human Fibroblast", "time": "48 h", "IC50": "148 µM"}
{"SMILES": "OCc1ccc(-c2nn(Cc3ccccn3)c3ccccc23)o1", "cell line": "RBE", "method": "ATP luminescence", "IC50": "0.302 µM"}
{"SMILES": "COc1ccc2c(-c3nc(-c4ccccc4)no3)nn(Cc3ccncc3)c2c1", "cell line": "human Fibroblast", "time": "48 h", "IC50": "123 µM"}
{"SMILES": "CC1c2ccccc2CCN1c1ccc(CO)c(Cl)c1 (stereo not drawn)", "cell line": "RBE", "method": "ATP luminescence", "IC50": "< 0.2 µM"}
{"SMILES": "Cc1nc2ccc(-c3ccc(OCc4ccccc4)c(F)c3)cc2c(O)c1C(=O)O", "cell line": "MDA-MB-468", "method": "MTT", "time": "48 h", "IC50": "≥ 100 µM"}
{"SMILES": "COc1cc(C2C3=C(COC3=O)N(CCO)c3cc4c(cc32)CCC4)cc(OC)c1OC (stereo not drawn)", "cell line": "MDA-MB-468", "method": "ATP luminescence", "time": "48 h", "IC50": "0.1 µM"}
{"SMILES": "CNCc1ccc(-c2nn(Cc3ccccc3)c3ccccc23)o1", "cell line": "RBE", "method": "ATP luminescence", "IC50": "21.4 µM"}
{"SMILES": "Cc1ccc(CNC(=S)N/N=C/c2ccc(N3CCC(O)CC3)cc2)cc1", "cell line": "BEAS-2B", "method": "MTT", "time": "24 h", "IC50": "15.9 µM"}
{"SMILES": "CC(c1ccccc1)n1nc(-c2ccc(CO)o2)c2ccccc21 (stereo not drawn)", "cell line": "RBE", "method": "ATP luminescence", "IC50": "4.17 µM"}
{"SMILES": "Cc1nnc(-c2nn(Cc3ccc(Cl)cc3Cl)c3ccccc23)o1", "cell line": "human Fibroblast", "time": "48 h", "IC50": "97.5 µM"}
{"SMILES": "OC1CCN(c2ccc(/C=N/NC(=S)Nc3ccc(F)cc3)cc2)CC1", "cell line": "BEAS-2B", "method": "MTT", "time": "24 h", "IC50": "29.1 µM"}
{"SMILES": "COc1cc(Cn2nc(-c3ccc(CO)o3)c3ccccc32)ccn1", "cell line": "RBE", "method": "ATP luminescence", "IC50": "0.38 µM"}
{"SMILES": "CCOC(=O)c1c(C)nc2ccc(-c3cccc(F)c3)cc2c1O", "cell line": "MDA-MB-468", "method": "MTT", "time": "48 h", "IC50": "4 µM"}
{"SMILES": "COc1cccc2c1C(=O)c1c(O)c3c(c(O)c1C2=O)C[C@@](O)(C(=O)CO)C[C@@H]3O[C@H]1C[C@H](N)[C@H](O)[C@H](C)O1", "cell line": "RBE", "time": "96 h", "IC50": "0.0214 µM"}
{"SMILES": "C/C(=N\\N=C(/C)c1c(O)c2ccccc2oc1=O)c1c(O)c2ccccc2oc1=O", "cell line": "BEAS-2B", "method": "MTT", "time": "48 h", "IC50": "29.6 µM"}
{"SMILES": "OCn1ccnc1", "cell line": "BEAS-2B", "method": "MTT", "time": "24 h", "IC50": "> 800 µM"}
{"SMILES": "Cc1nc2ccc(-c3cccc(F)c3)cc2c(O)c1C(=O)O", "cell line": "MDA-MB-468", "method": "MTT", "time": "48 h", "IC50": "≥ 100 µM"}
{"SMILES": "Nc1nc2cc(CC[C@H]3C[C@@H](n4ccc5c(N)ncnc54)[C@H](O)[C@@H]3O)ccc2cc1Br", "cell line": "MDA-MB-435S", "method": "CCK-8", "time": "72 h", "IC50": "> 100 µM"}
{"SMILES": "OC1CCN(c2ccc(/C=N/NC(=S)Nc3ccc(Cl)cc3)cc2)CC1", "cell line": "BEAS-2B", "method": "MTT", "time": "24 h", "IC50": "13.7 µM"}
{"SMILES": "Clc1ccc(Cn2nc(-c3nc(-c4ccccc4)no3)c3ccccc32)c(Cl)c1", "cell line": "human Fibroblast", "time": "48 h", "IC50": "164 µM"}
{"SMILES": "OCc1ccc(-c2nn(-c3ccccc3)c3ccccc23)o1", "cell line": "RBE", "method": "ATP luminescence", "IC50": "4.27 µM"}
{"SMILES": "OCn1cncn1", "cell line": "BEAS-2B", "method": "MTT", "time": "24 h", "IC50": "> 800 µM"}
{"SMILES": "CCOC(=O)c1c(C)nc2ccc(-c3ccc(OCc4ccccc4)c(F)c3)cc2c1O", "cell line": "MDA-MB-468", "method": "MTT", "time": "48 h", "IC50": "2 µM"}
{"SMILES": "c1ccc(Cc2nnc(-c3nn(Cc4ccccc4)c4ccccc34)o2)cc1", "cell line": "human Fibroblast", "time": "48 h", "IC50": "635 µM"}
{"SMILES": "CCc1nc(C(N)=O)c(Nc2ccc(N3CCC(N4CCN(C)CC4)CC3)c(OC)c2)nc1NC1CCOCC1", "cell line": "MV4-11", "method": "resazurin", "IC50": "0.025 µM"}
{"SMILES": "C/C(=N\\C1CCCCC1/N=C(\\C)c1c(O)c2ccccc2oc1=O)c1c(O)c2ccccc2oc1=O (stereo not drawn)", "cell line": "BEAS-2B", "method": "MTT", "time": "48 h", "IC50": "5.46 µM"}
{"SMILES": "FC(F)(F)c1ccc(-c2nnc(-c3nn(Cc4ccc(Cl)cc4Cl)c4ccccc34)o2)cc1", "cell line": "human Fibroblast", "time": "48 h", "IC50": "100 µM"}
{"SMILES": "NCc1ccc(-c2nn(Cc3ccccc3)c3ccccc23)o1", "cell line": "RBE", "method": "ATP luminescence", "IC50": "2.4 µM"}
{"SMILES": "CC(=O)ON=C1C=CC(=C(C#N)c2ccccc2)C=C1", "cell line": "human Fibroblast", "method": "MTT", "time": "48 h", "IC50": "20.3 µg/mL"}
{"SMILES": "OC1CCN(c2ccc(/C=N/NC(=S)Nc3ccccc3)cc2)CC1", "cell line": "BEAS-2B", "method": "MTT", "time": "24 h", "IC50": "18.9 µM"}
{"SMILES": "c1ccc(-c2noc(-c3nn(Cc4ccncc4)c4ccccc34)n2)cc1", "cell line": "human Fibroblast", "time": "48 h", "IC50": "51.4 µM"}
{"SMILES": "COc1ccc(Cn2nc(-c3ccc(CO)o3)c3ccccc32)cc1", "cell line": "RBE", "method": "ATP luminescence", "IC50": "1.12 µM"}
{"SMILES": "CN1CCC(NC2CCc3[nH]c4c(C(N)=O)ccc(-c5ccccc5Cl)c4c3C2)CC1 (stereo not drawn)", "cell line": "RBE", "time": "96 h", "IC50": "0.00146 µM"}
